Assay outcomes as filed in PubChem BioAssay.
Sampled rows, rich in hits. Any-hit rate of the full collection: about 4.3%.
GalR3 antagonist = blocks the human galanin receptor 3; HEK293 GalR3-CNG cAMP membrane potential fluorescence; galR3 body fused to GalR1 C-terminus; O60755; inhibition, % at 3 µM; actives 0.44% (n = 360,000);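 active = inhibition above the screen-wide average plus 3 SD, cut at about 13% in these data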;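 also: forskolin and galanin both at EC90 stimulate the cells; cAMP rise reported by CNG channel membrane potential dye signal; 0% = forskolin plus galanin with DMSO and 100% = forskolin alone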
TAAR1 agonist = human TAAR1 agonism. actives 0.99% (n = 360,000). AID 624467. Q96RJ0. CHO RD-HGA16 TAAR1, Fluo-8 calcium fluorescence; vehicle wells 0%, saturating PEA agonist 100%. activation, % at 3 µM;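 active = activation above the mean activation of all test compounds in the run plus 3 SD, cut at about 38% in these data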
Target sequence (Q96RJ0 whole entry, looked up): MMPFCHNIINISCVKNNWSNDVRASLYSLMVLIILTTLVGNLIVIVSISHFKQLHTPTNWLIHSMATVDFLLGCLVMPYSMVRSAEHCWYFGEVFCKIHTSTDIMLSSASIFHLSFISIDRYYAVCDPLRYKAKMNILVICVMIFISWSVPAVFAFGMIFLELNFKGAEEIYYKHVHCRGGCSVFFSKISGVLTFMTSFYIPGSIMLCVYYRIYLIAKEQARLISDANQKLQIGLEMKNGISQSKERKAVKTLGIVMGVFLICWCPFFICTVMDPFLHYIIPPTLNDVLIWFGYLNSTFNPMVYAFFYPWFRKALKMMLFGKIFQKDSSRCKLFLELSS
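Test system: RD-HGA16 (CHO) cells co-expressing Gα16 and hTAAR1; dosing: one-point dosing at 3 µM (nominal); timing: 17-24 h seeding, 75 min 37 °C dye, 30 min RT; signal: kinetic Fluo-8 calcium fluorescence; read-out basis: % activation relative to PEA EC100 response; controls: DMSO and PEA EC100; replicates: n 1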
TAAR1 antagonist = human TAAR1 antagonism; Q96RJ0; actives 1.5% (n = 360,000); AID 624466; CHO RD-HGA16 TAAR1, Fluo-8 calcium fluorescence, antagonist; inhibition, % at 3 µM;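 active = inhibition above a per-plate cutoff, the mean inhibition of test compounds on that plate plus 3 SD, cut at about 49% in these data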;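 also: 0% = DMSO plus EC80 beta-PEA response and 100% = DMSO alone without agonist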
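Test system: RD-HGA16 CHO cells with stable hTAAR1 and Gα16 / Probe or stimulus: EC80 β-phenethylamine stimulus / Times: seeding 17-24 h prior, 75-min 37 °C, 30-min RT dye loading / Detection: Fluo-8 calcium-sensitive fluorescence / Read-out basis: % inhibition scaled between DMSO and EC80 PEA controls / Repeats: singlicate, one well per test compound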
OX1R antag-1 = human HCRTR1 antagonism; O43613; CHO/OX1R cells, Fluo-8 calcium fluorescence, orexin A; inhibition, % at 5 µM; actives 0.43% (n = 330,000);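 active = inhibition above its plate's threshold, mean inhibition of all tested compounds on the plate plus 3 SD, cut at about 37% in these data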;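 also: 0% = orexin A challenge wells and 100% = SB-334867-A antagonist wells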
Target sequence (O43613 whole entry, looked up): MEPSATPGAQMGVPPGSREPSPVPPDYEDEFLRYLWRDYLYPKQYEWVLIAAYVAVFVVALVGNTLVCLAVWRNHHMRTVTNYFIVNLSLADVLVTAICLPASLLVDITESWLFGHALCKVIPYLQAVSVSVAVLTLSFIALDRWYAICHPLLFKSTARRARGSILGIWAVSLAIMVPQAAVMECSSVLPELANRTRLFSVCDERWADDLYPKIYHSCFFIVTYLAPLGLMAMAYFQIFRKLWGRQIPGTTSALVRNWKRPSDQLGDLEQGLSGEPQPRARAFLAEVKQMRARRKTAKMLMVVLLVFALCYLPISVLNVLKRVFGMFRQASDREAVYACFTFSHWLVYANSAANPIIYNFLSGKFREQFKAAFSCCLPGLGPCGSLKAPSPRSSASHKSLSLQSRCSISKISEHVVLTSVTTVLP
OX1R antag-2 = OX1R (human) antagonism | O43613 | OX1R-expressing cells, FRET antagonist read-out | inhibition, % at 6.6 µM | actives 1.8% (n = 330,000); in the data active = inhibition mostly above about 38%, no sharp cut-off; inactive = mostly below about 40%;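 also: 0% = agonist challenge alone and 100% = reference antagonist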
CHO parental Ca = signal in parental CHO cells, OX1R antagonist counter-screen | parental CHO-K1, ATP-induced calcium, Fluo-8 fluorescence | actives 0.63% (n = 330,000) | inhibition, % at 5.6 µM;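 active = inhibition above that plate's mean sample inhibition plus 3 SD, cut at about 26% in these data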;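 also: 0% = ATP-challenged DMSO wells and 100% = DMSO wells without ATP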
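Assay system – parental CHO cells · Reagent – ATP stimulus · Detection – intracellular calcium via Fluo-8 no-wash fluorescent dye · Evaluation – percent inhibition of ATP-evoked calcium rise, normalized to controls · Controls – ATP wells versus no-ATP DMSO wells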
OX1R Ca confirm = OX1R (human) antagonism, confirmed | shares compounds with OX1R antag-1 | inhibition, % at 5 µM | actives 38% (n = 1,100) | CHO/OX1R cells, orexin A calcium Fluo-8 fluorescence; in the data active = inhibition above about 29%;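 also: 0% = agonist challenge alone and 100% = reference antagonist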
CHO Ca counter = counter-screen for OX1R antagonists: effect in parental CHO cells; shares compounds with OX1R antag-1; parental CHO-K1, ATP-induced calcium, Fluo-8 fluorescence; inhibition, % at 5.6 µM; actives 9.3% (n = 1,100);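 active = inhibition above a per-plate limit, the mean inhibition of that plate's test compounds plus 3 SD, cut at about 25% in these data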;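 also: 0% = ATP challenge with DMSO and 100% = DMSO without ATP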
OX1R HTRF confirm = OX1R (human) antagonism, HTRF confirmed; shares compounds with OX1R antag-2; OX1R-expressing cells, HTRF antagonist assay; inhibition, % at 6.6 µM; actives 49% (n = 1,800); in the data active = inhibition above about 55%;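 also: CHO cells expressing OX1R stimulated with orexin A at about EC80; 0% = agonist challenge alone and 100% = reference antagonist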
CHO-K1 HTRF = counter-screen: parental CHO-K1 HTRF response; shares compounds with OX1R antag-2; parental CHO-K1 cells, HTRF counterscreen; inhibition, % at 6.6 µM; actives 48% (n = 1,800); AID 493232; in the data active = inhibition above about 17%;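 also: 0% = agonist challenge with vehicle and 100% = vehicle alone without agonist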
Active calls of the source: *; . = not tested or not shown.

SMILES	GalR3 antagonist	TAAR1 agonist	TAAR1 antagonist	OX1R antag-1	OX1R antag-2	CHO parental Ca	OX1R Ca confirm	CHO Ca counter	OX1R HTRF confirm	CHO-K1 HTRF
CC(=O)Nc1ccc(S(=O)(=O)N(Cc2ccccc2)c2ccccc2F)cc1	-0.1	13.6	-1.9	37.8	63.1*	-14.6	33.8*	-2.9	56.1*	-5.0
Cc1cc2c(=O)n(C)c(SCC(=O)Nc3cccc(F)c3)nc2s1	-9.0	10.1	-1.5	-25.2	14.2	-22.1	.	.	.	.
CCN1C(N(C)CCc2c[nH]c3ccccc23)=N[C@@H](c2cccc(C(F)(F)F)c2)C(C(=O)OC)=C1C	.	.	.	22.8	2.8	12.3	.	.	.	.
COc1ccc([N+](=O)[O-])cc1NC(=O)CSCc1ccc(Br)cc1	-6.0	8.3	-13.1	-14.3	28.6	3.1	.	.	.	.
CCOC(=O)c1ccc2[nH]c3c(c2c1)CCCC3	-10.2	3.8	-7.7	30.9	77.7*	-10.8	4.9	-3.4	52.1	0.3
COC(=O)CCC(=O)OC1(C)C(=O)C=C2C=C(C3CC3)N(CC3CC3)C=C2C1=O (stereo not drawn)	-0.6	8.6	-15.6	-14.4	36.8	-16.4	.	.	.	.
CCN(c1ccccc1)S(=O)(=O)c1ccc(Cl)c(NC(=O)COC(=O)C2CC2C)c1 (stereo not drawn)	-4.2	6.0	7.3	27.5	17.4	9.9	-5.1	-8.0	.	.
COc1cccc(NC(=O)c2ccc(C(=O)c3ccccc3)o2)c1	0.8	-0.4	-3.1	53.1*	99.9*	1.0	33.2*	-1.5	78.3*	9.1
Cc1cnc(C(=O)OCc2cc(=O)n3c(C)cccc3n2)cn1	-6.1	0.1	13.6	12.8	25.3	-3.5	.	.	.	.
Cc1ccc(-c2nc3ccccc3[nH]2)cc1NC(=O)c1sc2cc(Cl)ccc2c1Cl	-2.1	1.1	1.9	44.3*	77.0*	-13.8	47.1*	-11.5	65.6*	11.1
O=C(CN1C(=O)NC(c2ccccc2)(c2ccccc2)C1=O)NCCc1ccc(F)cc1	0.7	15.1	42.2	36.4	68.7*	-17.3	31.4*	1.2	56.3*	-0.5
CCCc1nnc(SCC(=O)Nc2cccc(Cl)c2Cl)o1	-10.5	0.1	-4.2	1.8	17.0	6.2	.	.	.	.
Nc1[nH]c(C(=O)c2ccccc2)c(-c2ccc(Cl)cc2)c1C(=O)c1c[nH]c2ccc(Br)cc12	-6.5	1.0	-20.1	.	.	.	.	.	.	.
O=S(=O)(CCSc1nc2ccccc2o1)c1nc2ccccc2s1	-12.3	1.8	-4.0	61.6*	41.1*	-1.2	13.8	14.4	36.9	-4.2
CCCn1nc(C(=O)NCC2COc3ccccc3O2)c2ccccc2c1=O (stereo not drawn)	-3.8	0.2	1.7	-18.4	14.9	-34.1	.	.	.	.
C(=N\Nc1nc2ccccc2s1)/c1cccs1	-5.1	13.1	-14.4	7.7	32.4	-18.3	.	.	.	.
O=c1[nH][nH]c2c1[C@H](c1ccc(Cl)cc1)O[C@H](C1CCCC1)C2	-2.5	-1.9	-17.5	.	.	.	.	.	.	.
COC(=O)c1sc(NC(=O)c2cc3c(s2)CCCC3)nc1C	-8.2	3.0	8.5	58.0*	89.3*	-20.3	26.6	-17.4	98.4*	-0.9
O=C(Nc1nccs1)c1ccc(-c2ccc(F)c(Cl)c2)o1	-5.7	0.3	12.1	47.3*	97.4*	-16.8	18.6	-15.3	71.8*	12.8
CCOC(=O)N1CCN(C(=O)CNC(=O)c2ccc(Br)o2)CC1	-10.0	2.0	-4.2	.	.	.	.	.	.	.
O=S(=O)(NCCCc1ccccc1)c1cccc2nsnc12	-0.6	4.4	-3.5	1.7	26.9	-13.4	.	.	.	.
O=C(Nc1ccc2nn(-c3ccccc3)nc2c1)c1cccs1	-4.0	11.4	44.8	33.5	83.4*	1.2	26.2	-1.5	55.4*	-1.4
CC(C)(CNC(=O)c1ccc([N+](=O)[O-])c(Cl)c1)CNC(=O)c1ccc([N+](=O)[O-])c(Cl)c1	0.9	15.4	34.8	41.2*	84.6*	18.7	12.6	8.8	52.7	18.1*
CCOC(=O)C1CCN(c2cc3c(cc2NC(=O)c2ccccc2OCC)n(C)c(=O)n3C)CC1	-6.5	5.6	34.2	33.8	35.0*	-13.5	-2.9	-13.0	20.4	-3.7
COc1ccc2sc(-c3ccc(S(C)(=O)=O)cc3)c(C#CCO)c2c1	-4.0	14.6	45.6	64.7*	59.3*	10.3	20.8	0.7	60.4*	13.2
SMILES	GalR3 antagonist	TAAR1 agonist	TAAR1 antagonist	OX1R antag-1	OX1R antag-2	CHO parental Ca	OX1R Ca confirm	CHO Ca counter	OX1R HTRF confirm	CHO-K1 HTRF
C/C(=N\Nc1ccc([N+](=O)[O-])cc1[N+](=O)[O-])C(C)C(C)C (stereo not drawn)	-3.7	6.2	17.2	-16.3	19.4	-6.7	.	.	.	.
CSC1=NSC2=NC(=O)/C(=C/c3coc4ccccc4c3=O)C(=N)N12	-4.7	374.6*	104.4*	65.9*	77.7*	47.2	26.6	15.1	39.4	-7.2
CCSc1nnc(NC(=O)CSc2nc3c(c(=O)n2-c2ccccc2OC)SCC3)s1	-8.0	14.3	5.5	37.8	35.7*	-12.6	27.6	-3.6	75.8*	-0.7
Cc1nc2ccc3nc(NC(=O)c4ccco4)sc3c2s1	-6.6	12.7	2.7	61.5*	72.1*	-18.3	23.2	-5.1	84.4*	1.6
COc1cc(C(=O)OCC(=O)N2c3ccccc3NC(=O)C2(C)C)ccc1OCC(C)C	-1.6	14.1	66.6*	27.9	56.0*	7.1	22.8	-2.7	56.2*	6.0
Cc1cccc(NC(=O)c2cc(-c3cc(C)cc(C)c3O)n[nH]2)c1	-9.3	1.1	30.9	39.8	63.8*	6.5	16.9	4.2	68.9*	12.8
C=C(C)COc1ccc(-c2[nH]ncc2-c2ccccc2OC)c(O)c1	8.1	0.8	19.1	34.6	12.2	13.3	-15.8	-2.7	.	.
COc1ccc(CCNC(=O)c2cc(C(=O)c3cc(Cl)ccc3O)cn(CCc3ccc(OC)cc3)c2=O)cc1	-11.7	3.9	47.0	-26.7	5.0	-19.2	.	.	.	.
O=C1c2ccccc2NC(c2c(Cl)cccc2Cl)N1Cc1ccccc1 (stereo not drawn)	-2.2	7.1	8.9	26.8	82.2*	11.9	10.1	-2.3	46.0	0.1
O=C(COc1cccc2cccnc12)N/N=C/c1ccc(O)cc1	-0.7	3.1	-0.6	-10.9	40.9	2.5	.	.	.	.
